This passage reports Activity and Vd results from ChEMBL document CHEMBL4229344 (Eur J Med Chem, 2018).

Active and inactive are the calls of the source. No cut-off for these calls is given here.

The test system of data set [1] is Tyrosine-protein kinase ABL1 (Homo sapiens), P00519 [F317I]. Briefly: Binding affinity to human phosphorylated ABL1 F317I mutant (S229 to K512 residues) expressed in mammalian expression system assessed as residual binding level at 1 uM by Kinomescan method relative to control. A digest of the protocol:
(§1)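 Single-concentration (1 μM) competition-binding screen run by KINOMEscan against a panel of 468 purified kinases and mutants. The read-out is the relative binding activity of the test compound to each kinase.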

For data set [2], the target named is Activin receptor type-1B (Homo sapiens) (UniProt P36896). Briefly: Binding affinity to wild-type human ACVR1B (S187 to I505 residues) expressed in bacterial expression system assessed as residual binding level at 1 uM by Kinomescan method relative to control. A digest of the protocol: as §1
Chain of Activin receptor type-1B (Homo sapiens) (P36896 whole entry, the tested form may be a part): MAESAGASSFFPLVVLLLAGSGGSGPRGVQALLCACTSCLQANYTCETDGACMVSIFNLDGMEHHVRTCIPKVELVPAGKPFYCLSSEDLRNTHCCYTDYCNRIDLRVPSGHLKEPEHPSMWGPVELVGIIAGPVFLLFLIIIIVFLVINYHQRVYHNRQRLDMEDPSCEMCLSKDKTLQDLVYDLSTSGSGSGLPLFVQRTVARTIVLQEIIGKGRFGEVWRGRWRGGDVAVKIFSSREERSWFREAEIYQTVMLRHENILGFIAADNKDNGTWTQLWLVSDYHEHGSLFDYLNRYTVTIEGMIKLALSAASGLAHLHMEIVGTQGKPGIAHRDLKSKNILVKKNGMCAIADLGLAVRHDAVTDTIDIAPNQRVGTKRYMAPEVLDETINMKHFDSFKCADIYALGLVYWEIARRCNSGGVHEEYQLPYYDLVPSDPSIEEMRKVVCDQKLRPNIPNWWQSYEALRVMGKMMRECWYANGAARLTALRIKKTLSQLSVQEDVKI
Data set [3] concerns the target Tyrosine-protein kinase BTK (Homo sapiens) (UniProt Q06187). Briefly: Binding affinity to wild-type human full length BTK (M1 to S659 residues) expressed in mammalian expression system assessed as residual binding level at 1 uM by Kinomescan method relative to control. A digest of the protocol: as §1
In data set [4] the target is Mitotic checkpoint serine/threonine-protein kinase BUB1 (Homo sapiens) (UniProt O43683). Put plainly: Binding affinity to wild-type human partial length BUB1 (Q724 to K1085 residues) expressed in mammalian expression system assessed as residual binding level at 1 uM by Kinomescan method relative to control.
For data set [5], the target named is CDK4/Cyclin D3 (Homo sapiens) (UniProt P11802+P30281). Briefly: Binding affinity to wild-type human full length CDK4/cyclinD3 (M1 to E303 residues) expressed in mammalian expression system assessed as residual binding level at 1 uM by Kinomescan method relative to control. A digest of the protocol: as §1
Data set [6] addresses Cyclin-dependent kinase 5 (Homo sapiens) (UniProt Q00535). Put plainly: Binding affinity to wild-type human full length CDK5 (M1 to P292 residues) expressed in bacterial expression system assessed as residual binding level at 1 uM by Kinomescan method relative to control. A digest of the protocol:
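KINOMEscan competition binding against 468 purified kinases/mutants, test compound at 1 µM; residual binding relative to control.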

The target of data set [7] is Cyclin-dependent kinase-like 1 (Homo sapiens) (UniProt Q00532). Put plainly: Binding affinity to wild-type human full length CDKL1 (M1 to I358 residues) expressed in mammalian expression system assessed as residual binding level at 1 uM by Kinomescan method relative to control. A digest of the protocol:
as §1

The target in data set [8] is Tyrosine-protein kinase Fyn (Homo sapiens) (UniProt P06241). Briefly: Binding affinity to wild-type human partial length FYN (T243 to L534 residues) expressed in bacterial expression system assessed as residual binding level at 1 uM by Kinomescan method relative to control. A digest of the protocol:
(§2)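 Kinome-wide competition binding screen against a panel of 468 purified kinases/mutants, with the test compound at a single concentration of 1 μM. Read-out is the relative binding activity of each kinase in the presence of compound.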

In data set [9] the target is Homeodomain-interacting protein kinase 1 (Homo sapiens) (UniProt Q86Z02). Put plainly: Binding affinity to wild-type human partial length HIPK1 (M146 to I555 residues) expressed in mammalian expression system assessed as residual binding level at 1 uM by Kinomescan method relative to control. A digest of the protocol: as §2
The target in data set [10] is Tyrosine-protein kinase JAK1 (Homo sapiens) (UniProt P23458). Briefly: Binding affinity to wild-type human partial length JAK1 JH2 pseudokinase domain (R537 to D855 residues) expressed in mammalian expression system assessed as residual binding level at 1 uM by Kinomescan method relative to control.
Data set [11] addresses MAP kinase-interacting serine/threonine-protein kinase 2 (Homo sapiens) (UniProt Q9HBH9). Put plainly: Binding affinity to wild-type human partial length MKNK2 (G63 to S388 residues) expressed in mammalian expression system assessed as residual binding level at 1 uM by Kinomescan method relative to control.
For data set [12], the target named is Serine/threonine-protein kinase Nek2 (Homo sapiens) (UniProt P51955). Briefly: Binding affinity to wild-type human partial length NEK2 (M1 to K309 residues) expressed in bacterial expression system assessed as residual binding level at 1 uM by Kinomescan method relative to control. A digest of the protocol:
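KINOMEscan competition binding against a panel of 468 purified kinases/mutants, compound tested at 1 μM; readout is relative binding activity versus control.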

In data set [13] the target is Phosphatidylinositol 4-kinase beta (Homo sapiens) (UniProt Q9UBF8). Put plainly: Binding affinity to wild-type human full length PIK4CB (M1 to M828 residues) expressed in mammalian expression system assessed as residual binding level at 1 uM by Kinomescan method relative to control. A digest of the protocol: (§3)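 Single-concentration KINOMEscan (DiscoverX) binding screen at 1 μM against a panel of 468 purified kinases and mutants. The read-out is binding relative to control.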
Chain of Phosphatidylinositol 4-kinase beta (Homo sapiens) (Q9UBF8 2-816 limits assumed): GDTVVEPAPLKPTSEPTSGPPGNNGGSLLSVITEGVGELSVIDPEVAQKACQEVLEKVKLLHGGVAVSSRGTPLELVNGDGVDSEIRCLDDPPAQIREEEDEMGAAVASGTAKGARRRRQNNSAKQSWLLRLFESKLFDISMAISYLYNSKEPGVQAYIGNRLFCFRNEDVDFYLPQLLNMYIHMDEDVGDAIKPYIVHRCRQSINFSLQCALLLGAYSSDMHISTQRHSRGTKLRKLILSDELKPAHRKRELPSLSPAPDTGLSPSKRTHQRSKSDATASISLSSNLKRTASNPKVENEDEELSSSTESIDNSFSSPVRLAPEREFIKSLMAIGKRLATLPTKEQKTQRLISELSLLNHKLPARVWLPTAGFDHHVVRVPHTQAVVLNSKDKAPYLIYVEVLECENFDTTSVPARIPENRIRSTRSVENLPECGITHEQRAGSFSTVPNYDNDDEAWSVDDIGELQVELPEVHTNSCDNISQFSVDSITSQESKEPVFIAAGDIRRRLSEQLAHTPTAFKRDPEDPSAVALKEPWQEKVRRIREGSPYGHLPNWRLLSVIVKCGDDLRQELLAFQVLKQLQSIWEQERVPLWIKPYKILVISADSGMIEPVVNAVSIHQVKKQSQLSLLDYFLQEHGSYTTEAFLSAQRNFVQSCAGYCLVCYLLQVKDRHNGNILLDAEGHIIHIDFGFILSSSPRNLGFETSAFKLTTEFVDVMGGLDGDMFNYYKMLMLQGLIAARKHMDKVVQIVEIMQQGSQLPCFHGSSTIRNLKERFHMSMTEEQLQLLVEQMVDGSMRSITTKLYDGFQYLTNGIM

Data set [14] addresses Phosphatidylinositol 4-phosphate 5-kinase type-1 alpha (Homo sapiens) (UniProt Q99755). Briefly: Binding affinity to wild-type human full length PIP5K1A (M1 to H562 residues) expressed in bacterial expression system assessed as residual binding level at 1 uM by Kinomescan method relative to control. A digest of the protocol:
as §3

The subject of data set [15] is Proto-oncogene tyrosine-protein kinase receptor Ret (Homo sapiens), P07949 [V804M]. Briefly: Binding affinity to human partial length RET V804M mutant (E713 to D1014 residues) expressed in bacterial expression system assessed as residual binding level at 1 uM by Kinomescan method relative to control. A digest of the protocol:
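Kinome-wide single-concentration binding screen (KINOMEscan) at 1 μM against a panel of 468 purified kinases and mutants. Read-out is relative binding of each kinase compared with control. Selectivity across the panel was summarised as an S(10) score.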

In data set [16] the target is Serine/threonine-protein kinase Sgk2 (Homo sapiens) (UniProt Q9HBY8). Briefly: Binding affinity to wild-type human partial length SGK2 (L54 to C427 residues) expressed in mammalian expression system assessed as residual binding level at 1 uM by Kinomescan method relative to control.
The target of data set [17] is Serine/threonine-protein kinase WNK1 (Homo sapiens) (UniProt Q9H4A3). Briefly: Binding affinity to wild-type human partial length WNK1 (Q194 to A490 residues) expressed in mammalian expression system assessed as residual binding level at 1 uM by Kinomescan method relative to control.
Data set [18] deals with Serine/threonine-protein kinase 32C (Homo sapiens) (UniProt Q86UX6). Put plainly: Binding affinity to wild-type human partial length YANK3 (M68 to G486 residues) expressed in bacterial expression system assessed as residual binding level at 1 uM by Kinomescan method relative to control.
Chain of Serine/threonine-protein kinase 32C (Homo sapiens) (Q86UX6 whole entry, the tested form may be a part): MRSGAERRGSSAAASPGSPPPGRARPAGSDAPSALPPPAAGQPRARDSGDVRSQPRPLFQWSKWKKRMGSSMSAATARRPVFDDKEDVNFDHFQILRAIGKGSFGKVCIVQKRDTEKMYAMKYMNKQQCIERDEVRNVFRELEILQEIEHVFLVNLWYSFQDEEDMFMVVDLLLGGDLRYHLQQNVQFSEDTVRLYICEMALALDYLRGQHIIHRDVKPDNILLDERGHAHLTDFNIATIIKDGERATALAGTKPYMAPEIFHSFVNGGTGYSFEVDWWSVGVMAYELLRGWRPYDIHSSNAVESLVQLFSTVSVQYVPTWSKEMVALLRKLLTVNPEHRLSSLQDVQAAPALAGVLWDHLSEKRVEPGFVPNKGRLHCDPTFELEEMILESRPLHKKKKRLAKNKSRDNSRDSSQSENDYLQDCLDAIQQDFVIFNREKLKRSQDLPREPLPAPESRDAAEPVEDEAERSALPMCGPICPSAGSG
Data set [19] concerns the target Serine/threonine-protein kinase 25 (Homo sapiens) (UniProt O00506). Put plainly: Binding affinity to wild-type human partial length YSK1 (V14 to H295 residues) expressed in bacterial expression system assessed as residual binding level at 1 uM by Kinomescan method relative to control.
Data set [20] in a line: Apparent volume of distribution in Sprague-Dawley rat at 1 mg/kg, iv. Particulars: in vivo, read-out: Vz. Format: ADME, organism-based.
In a further data set the test system is EOL1. Briefly: Antitumor activity against human EOL-1 cells xenografted in nu/nu mouse assessed as induction of apoptosis at 25 to 100 mg/kg/day, ip by DAB staining-based TUNEL assay. Format: functional, organism-based. A digest of the protocol:
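Female nu/nu mice (6 weeks) given subcutaneous right-flank injection of 5 million EOL-1 cells in PBS/Matrigel 1:1. At 200–400 mm3 tumors, randomized to groups of 6 and dosed daily i.p. for 14 days at 25, 50 or 100 mg/kg/d in 0.5% methylcellulose/0.4% Tween80. Tumor volume = W²×L/2, measured daily.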

Chain of Phosphatidylinositol 4-phosphate 5-kinase type-1 alpha (Homo sapiens) (Q99755 whole entry, the tested form may be a part): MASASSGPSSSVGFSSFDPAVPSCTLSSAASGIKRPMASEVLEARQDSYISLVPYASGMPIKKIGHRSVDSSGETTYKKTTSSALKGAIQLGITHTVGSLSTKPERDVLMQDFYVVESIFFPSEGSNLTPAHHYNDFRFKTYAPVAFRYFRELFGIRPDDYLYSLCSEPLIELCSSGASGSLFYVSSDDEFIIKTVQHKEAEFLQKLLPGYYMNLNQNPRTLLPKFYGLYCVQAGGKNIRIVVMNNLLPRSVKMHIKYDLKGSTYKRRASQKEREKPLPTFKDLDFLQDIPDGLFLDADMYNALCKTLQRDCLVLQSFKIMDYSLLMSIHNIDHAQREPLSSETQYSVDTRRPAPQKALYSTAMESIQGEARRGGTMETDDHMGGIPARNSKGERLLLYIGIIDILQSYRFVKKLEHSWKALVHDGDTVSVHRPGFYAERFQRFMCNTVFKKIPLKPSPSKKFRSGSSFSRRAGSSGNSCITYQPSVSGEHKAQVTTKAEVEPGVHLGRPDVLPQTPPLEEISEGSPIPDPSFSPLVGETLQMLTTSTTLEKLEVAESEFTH
Chain of Tyrosine-protein kinase ABL1 (Homo sapiens), P00519 [F317I] (P00519 whole entry F317I, the tested form may be a part): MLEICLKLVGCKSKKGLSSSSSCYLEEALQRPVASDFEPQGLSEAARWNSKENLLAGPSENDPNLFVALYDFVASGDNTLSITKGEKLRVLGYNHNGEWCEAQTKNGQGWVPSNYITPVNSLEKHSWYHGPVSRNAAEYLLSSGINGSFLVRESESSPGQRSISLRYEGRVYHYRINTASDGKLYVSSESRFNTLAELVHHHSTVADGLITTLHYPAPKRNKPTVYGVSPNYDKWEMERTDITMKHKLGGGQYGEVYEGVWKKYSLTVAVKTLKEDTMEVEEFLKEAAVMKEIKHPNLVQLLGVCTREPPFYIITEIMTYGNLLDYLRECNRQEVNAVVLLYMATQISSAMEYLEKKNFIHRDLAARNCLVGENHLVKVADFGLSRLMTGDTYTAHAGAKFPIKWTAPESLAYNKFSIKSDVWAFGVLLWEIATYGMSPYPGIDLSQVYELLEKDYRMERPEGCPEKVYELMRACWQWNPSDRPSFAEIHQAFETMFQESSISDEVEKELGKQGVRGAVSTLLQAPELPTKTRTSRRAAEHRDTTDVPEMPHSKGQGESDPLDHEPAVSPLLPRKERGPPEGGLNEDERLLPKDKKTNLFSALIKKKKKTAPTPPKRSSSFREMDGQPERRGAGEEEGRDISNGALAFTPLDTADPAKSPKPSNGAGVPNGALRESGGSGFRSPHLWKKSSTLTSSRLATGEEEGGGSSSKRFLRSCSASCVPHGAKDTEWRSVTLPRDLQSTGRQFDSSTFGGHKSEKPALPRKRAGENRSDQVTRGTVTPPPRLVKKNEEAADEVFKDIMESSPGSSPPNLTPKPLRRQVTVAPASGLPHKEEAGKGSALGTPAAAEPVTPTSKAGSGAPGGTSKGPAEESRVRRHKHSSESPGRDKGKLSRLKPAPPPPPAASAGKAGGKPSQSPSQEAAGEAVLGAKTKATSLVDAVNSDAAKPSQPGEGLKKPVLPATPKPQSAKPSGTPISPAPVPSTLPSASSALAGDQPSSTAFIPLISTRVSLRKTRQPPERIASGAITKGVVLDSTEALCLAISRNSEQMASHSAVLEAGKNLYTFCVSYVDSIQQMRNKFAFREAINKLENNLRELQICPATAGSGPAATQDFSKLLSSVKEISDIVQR
Chain of Cyclin-dependent kinase-like 1 (Homo sapiens) (Q00532 whole entry, the tested form may be a part): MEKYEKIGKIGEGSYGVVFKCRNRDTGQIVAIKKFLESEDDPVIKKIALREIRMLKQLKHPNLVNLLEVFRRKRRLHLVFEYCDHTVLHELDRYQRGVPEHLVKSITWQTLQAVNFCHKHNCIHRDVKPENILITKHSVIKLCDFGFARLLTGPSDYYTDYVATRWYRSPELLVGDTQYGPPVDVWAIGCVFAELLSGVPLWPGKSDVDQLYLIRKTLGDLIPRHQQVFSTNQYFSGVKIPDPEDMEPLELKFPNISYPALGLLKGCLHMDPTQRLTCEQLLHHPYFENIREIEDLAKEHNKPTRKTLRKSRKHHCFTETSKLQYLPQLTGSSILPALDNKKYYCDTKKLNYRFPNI
Chain of Tyrosine-protein kinase BTK (Homo sapiens) (Q06187 whole entry, the tested form may be a part): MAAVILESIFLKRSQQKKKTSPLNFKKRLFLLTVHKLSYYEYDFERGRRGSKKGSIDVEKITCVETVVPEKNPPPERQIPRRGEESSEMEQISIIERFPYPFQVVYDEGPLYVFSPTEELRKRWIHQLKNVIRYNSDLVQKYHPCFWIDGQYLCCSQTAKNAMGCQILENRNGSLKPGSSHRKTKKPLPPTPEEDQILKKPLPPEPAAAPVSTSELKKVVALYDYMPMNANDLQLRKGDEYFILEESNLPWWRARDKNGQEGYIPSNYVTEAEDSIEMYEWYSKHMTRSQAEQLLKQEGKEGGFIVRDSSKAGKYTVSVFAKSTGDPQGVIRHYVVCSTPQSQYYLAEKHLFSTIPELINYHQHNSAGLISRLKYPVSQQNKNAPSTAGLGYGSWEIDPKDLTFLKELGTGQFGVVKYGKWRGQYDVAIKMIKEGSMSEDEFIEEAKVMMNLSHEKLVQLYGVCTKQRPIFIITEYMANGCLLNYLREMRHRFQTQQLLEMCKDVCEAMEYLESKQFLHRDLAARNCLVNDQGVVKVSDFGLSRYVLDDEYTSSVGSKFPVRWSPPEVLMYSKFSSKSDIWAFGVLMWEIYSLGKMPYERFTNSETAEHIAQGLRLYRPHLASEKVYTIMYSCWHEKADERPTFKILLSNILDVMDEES
Chain of Tyrosine-protein kinase Fyn (Homo sapiens) (P06241 2-537 limits assumed): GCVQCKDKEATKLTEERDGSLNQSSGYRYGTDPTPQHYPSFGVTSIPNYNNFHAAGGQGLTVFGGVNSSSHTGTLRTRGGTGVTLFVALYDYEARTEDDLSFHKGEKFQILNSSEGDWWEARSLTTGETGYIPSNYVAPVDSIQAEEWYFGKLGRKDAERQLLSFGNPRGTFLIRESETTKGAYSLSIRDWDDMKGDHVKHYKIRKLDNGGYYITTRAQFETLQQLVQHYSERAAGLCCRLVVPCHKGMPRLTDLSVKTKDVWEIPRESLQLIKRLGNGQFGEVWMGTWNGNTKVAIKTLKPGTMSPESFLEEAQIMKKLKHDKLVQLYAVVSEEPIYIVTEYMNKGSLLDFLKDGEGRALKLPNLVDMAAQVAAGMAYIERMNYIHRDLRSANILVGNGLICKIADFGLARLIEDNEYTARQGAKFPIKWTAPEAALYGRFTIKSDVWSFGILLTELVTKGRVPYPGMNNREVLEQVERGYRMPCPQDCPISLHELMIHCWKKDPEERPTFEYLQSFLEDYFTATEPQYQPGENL

`Cc1ccc(NC(=O)c2ccc(CN(CCN(C)C)C(=O)c3cccnc3)cc2)cc1Nc1nccc(-c2cccnc2)n1`: the Activity came out at 74% in data set [1]; 100% in [2]; 100% in data set [3]; 100% in data set [4]; 100% in [5]; 94% in data set [6]. Also, the Activity in [7] was 85%; in data set [8], 80%; in data set [9], 79%; in data set [10] it was 78%; in data set [11], 100%; in data set [12] it was 91%. Also, the Activity in data set [13] came to 100%; in [14], 100%; in data set [15], 96%; in data set [16] it was 100%; in [17], 85%; in data set [18], 96%. In addition, the Activity in data set [19] is 100%. For the same compound, in [20], the Vd amounted to 5.98 L/kg. Further, the outcome in the data set on EOL1 was Active.
